Series [1] deals with T1, Hepatocyte growth factor receptor (Homo sapiens, UniProt P08581). The experiment in a line: Inhibition of HGF-mediated c-met autophosphorylation in serum-starved human PC3 cells after 1 hr by electrochemiluminescent immunoassay. It counts as cell-based, PC-3.
Series [2] concerns the target T1, Hepatocyte growth factor receptor. The experiment in a line: Inhibition of recombinant c-met-mediated gastrin phosphorylation by HTRF assay.
Series [3] is described as follows: Elimination half life in Sprague-Dawley rat at 2 mg/kg, iv. It counts as ADME, organism-based. On the set-up: dose 2 mg/kg, route intravenous. The conditions noted are these: in vivo, read-out: beta t1/2 (converted). The gist of the method:
(§1)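 Male Sprague-Dawley rats, 3 animals per study, given 2 mg/kg iv as a solution in DMSO. Clearance, steady-state volume and half-life were derived from plasma pharmacokinetics.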

The subject of series [4] is Mus musculus. The series can be described thus: Inhibition of HGF-mediated c-met autophosphorylation in Balb/c mouse liver at 10 mg/kg, po administered 2 hrs before and measured after 5 mins of HGF stimulation by electrochemiluminescent assay. It counts as functional. The gist of the method:
(§2)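 Balb/c mice were gavaged at 10, 30 or 100 mg/kg. At 2 h postdose, human HGF was injected iv and livers were harvested 5 min later. Phospho-c-Met was quantified by electrochemiluminescent assay and compared with vehicle + HGF. Mean ± SD, n = 3. Terminal plasma concentrations were measured.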

A short description of series [5]: Oral bioavailability in Sprague-Dawley rat at 5 mg/kg. It counts as ADME, organism-based. The conditions noted are these: in vivo. The gist of the method: (§3)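 Male Sprague-Dawley rats, 3 animals per study, dosed orally at 5 mg/kg as a suspension in 1% Tween 80, 99% OraPlus.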
Series [6] in a line: Clearance in Sprague-Dawley rat at 2 mg/kg, iv. It counts as ADME, organism-based. Also on record: dose 2 mg/kg, route intravenous. Particulars: in vivo. The gist of the method:
as §1

Series [7] in a line: Volume of distribution at steady-state in Sprague-Dawley rat at 2 mg/kg, iv. It counts as ADME, organism-based. Also on record: dose 2 mg/kg, route intravenous. The conditions noted are these: in vivo, read-out: Vdss. The gist of the method: as §1
For series [8], the target named is Insulin-like growth factor 1 receptor (Homo sapiens) (UniProt P08069). The series can be described thus: Inhibition of IGF1R.
The target in series [9] is Vascular endothelial growth factor receptor 2 (Homo sapiens, UniProt P35968). The series can be described thus: Inhibition of VEGFR2.
In series [10] the test system is Mus musculus. The series can be described thus: Inhibition of HGF-mediated c-met autophosphorylation in po dosed Balb/c mouse liver compound administered 2 hrs before and measured after 5 mins of HGF stimulation by electrochemiluminescent assay. It counts as functional. The gist of the method: as §2
Series [11] can be described thus: AUC in Sprague-Dawley rat at 5 mg/kg, po. It counts as ADME, organism-based. On the set-up: dose 5 mg/kg, route oral. Particulars: plasma. The gist of the method: as §3

Broadly, the IC50 is the concentration that gives 50% inhibition. One may read the Ki as the dissociation constant of the complex between target and ligand, obtained from inhibition or displacement. Take `COc1cc2nccc(Oc3ccc(NC(=O)N4CCN(c5ccccc5)C4=O)cc3F)c2cc1OC`: the midpoint of inhibition in series [1], the IC50, lay at 0.053 µM. In addition, the Ki in [2] was 0.0017 µM.

Take `COc1ccc2c(OCc3nnc4ccc(-c5cc(F)c(F)c(F)c5)cn34)ccnc2c1`: in [2], the Ki was 0.0048 µM.

One may read the inhibition in vivo as the change of the read-out against control, counted positive when it falls. The term bioavailability denotes dose-corrected exposure relative to a reference, in per cent. The clearance is the rate of elimination divided by the concentration. In general, AUC refers to concentration integrated over time. A higher AUC goes with more exposure. Regarding `COc1cc2nccc(Oc3ccc(NC(=O)c4c(C)n(C)n(-c5ccccc5)c4=O)cc3F)c2cc1OC`, in series [3], the half-life was 4.6 h. Besides, the inhibition in vivo at 10 mg/kg in series [4] stood at 85%. In [5], this compound showed a bioavailability of 94%. The compound further showed a clearance in [6] of 0.583 mL/min/kg. Also, in series [7], the Vd was 0.242 L/kg. The INH in series [8] came to 65 nM. For the same compound, in series [9], the INH was 6.2 nM. Also, in series [10], the ED90 is below 30 mg/kg and the inhibition entry was “Dose-dependent effect”. For the same compound, in series [11], the AUC amounted to 258 µM·h.

In the case of `COc1cc2nccc(Oc3ccc(NC(=S)NC(=O)Cc4ccccc4)cc3F)c2cc1OC`, the affinity in [9], expressed as Ki, was 0.103 µM.

The compound `COc1cc2nccc(Oc3ccc(N(C)C(=O)c4c(C)n(C)n(-c5ccccc5)c4=O)cc3F)c2cc1OC` showed an IC50 in [1] above 20 µM. The Ki in series [2] is above 20 µM.
